Structures are written as SMILES. The source made the active and inactive calls. No cut-off for these calls is given here.

Series [1] is filed under the species Homo sapiens. Kind of series: Induction of apoptosis in human HLA-DR(+), CD11c(+) and CD123(-) expressing mDC at 10 uM after 24 hrs by Annexin-V staining method. Format: functional. The method, boiled down:
(§1)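 PBMCs were stimulated for 24 h with compound at doses of 0.01 nM, 1 nM, 100 nM and 10 µM. Cells were phenotyped into mDC (HLA-DR+ CD11c+ CD123−) and pDC (HLA-DR+ CD11c− CD123+) and stained with Annexin-V to read apoptosis by flow cytometry.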

The species named for series [2] is Homo sapiens. The experiment in a line: Induction of INFalpha production in human HLA-DR(+), CD11c(+) and CD123(-) expressing mDC after 24 hrs by […]. Type of series: functional.
Another series deals with HEK293. The experiment in a line: Toxicity against human TLR8 expressing HEK293 cells after 24 hrs by live/dead fixable aqua staining method. Type of series: cell-based. As to conditions: hek293, 24 h. The essentials:
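HEK293-hTLR8 reporter cells were stimulated with compound for 24 h. Cells were then incubated with Live/Dead fixable Aqua dye for 30 min, washed extensively, and read for viability by flow cytometry.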

The species named for series [3] is Homo sapiens. Kind of series: Induction of INFalpha production in human HLA-DR(+), CD11c(+) and CD123(-) expressing mDC after 24 hrs by intracellular cytokine staining method. Type of series: functional, cell-based. The method, boiled down:
(§2)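 PBMCs were stimulated with aqueous compound for 24 h, with GolgiPlug (10 ng/ml) present for the final 6 h. Cells were washed and surface-stained for lineage markers (mDC HLA-DR+ CD11c+ CD123−; pDC HLA-DR+ CD11c− CD123+). They were then permeabilized with Perm/Fix buffer and stained with fluorochrome-conjugated anti-cytokine antibodies for flow cytometry.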

The species named for series [4] is Homo sapiens. Kind of series: Induction of TNFalpha production in human HLA-DR(+), CD11c(-) and CD123(+) expressing pDC after 24 hrs by intracellular cytokine staining method. Format: functional, cell-based. The essentials:
as §2

The species named for series [5] is Homo sapiens. The experiment in a line: Induction of TNFalpha production in human HLA-DR(+), CD11c(+) and CD123(-) expressing mDC after 24 hrs by intracellular cytokine staining.
For series [6], the species on record is Homo sapiens. The experiment in a line: Induction of TNFalpha production in human HLA-DR(+), CD11c(-) and CD123(+) expressing pDC after 24 hrs by […]. Format: functional.
For series [7], the system named is PBMC. The experiment in a line: Induction of IFNalpha production in primary human PBMC at 0.001 to 10 uM after 24 hrs by ELISA method. Format: functional, cell-based. The method, boiled down: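 Fresh healthy-donor PBMCs were isolated by Ficoll and plated at 0.5 × 10^6 cells/well in RPMI-1640/10% FBS with antibiotics. Aqueous compound formulations were added for 24 h across 0.0001–10 µM. Supernatant IFNa was measured by ELISA. Data are from three donors, each run in triplicate, with SEM shown.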

Series [8] concerns PBMC. Kind of series: Induction of TNFalpha production in primary human PBMC after 24 hrs by ELISA method. Type of series: functional, cell-based. The method, boiled down:
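Ficoll-isolated healthy-donor PBMCs at 0.5 × 10^6 cells/well in RPMI-1640/10% FBS were stimulated 24 h with aqueous compound. Supernatant TNFa was assayed with a […]. Data are from three donors in triplicate, with SEM shown.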
(ELISA stands for enzyme-linked immunosorbent assay.)

Series [9] can be described thus: Induction of IL6 expression in human HLA-DR(+), CD11c(+) and CD123(-) expressing mDC after 24 hrs by intracellular cytokine staining method. Format: functional. Further details: concentration or dose not given beside the values. The essentials: as §2
Series [10] deals with PBMC. Kind of series: Induction of IFNgamma production in primary human PBMC after 24 hrs by ELISA method. Format: functional, cell-based.
The species entered for series [11] is Homo sapiens. Kind of series: Induction of INFalpha production in human HLA-DR(+), CD11c(-) and CD123(+) expressing pDC after 24 hrs by […]. Type of series: functional.
The species named for series [12] is Homo sapiens. Kind of series: Induction of apoptosis in human HLA-DR(+), CD11c(-) and CD123(+) expressing pDC at 10 uM after 24 hrs by Annexin-V staining method. Type of series: functional. The method, boiled down:
as §1

The species named for series [13] is Homo sapiens. The experiment in a line: Induction of TNFalpha production in human HLA-DR(+), CD11c(+) and CD123(-) expressing mDC after 24 hrs by intracellular cytokine staining method. Format: functional, cell-based. The essentials:
as §2

The subject of series [14] is PBMC. The experiment in a line: Reduction in IFNalpha production in primary human PBMC at >10 uM after 24 hrs by ELISA method. Type of series: functional, cell-based.
The species named for series [15] is Homo sapiens. The experiment in a line: Induction of INFalpha production in human HLA-DR(+), CD11c(-) and CD123(+) expressing pDC after 24 hrs by intracellular cytokine staining method. Format: functional, cell-based. The essentials:
as §2

The target in the next series is T1, Toll-like receptor 7 (Homo sapiens, UniProt Q9NYK1).
T1 sequence (Q9NYK1 whole entry): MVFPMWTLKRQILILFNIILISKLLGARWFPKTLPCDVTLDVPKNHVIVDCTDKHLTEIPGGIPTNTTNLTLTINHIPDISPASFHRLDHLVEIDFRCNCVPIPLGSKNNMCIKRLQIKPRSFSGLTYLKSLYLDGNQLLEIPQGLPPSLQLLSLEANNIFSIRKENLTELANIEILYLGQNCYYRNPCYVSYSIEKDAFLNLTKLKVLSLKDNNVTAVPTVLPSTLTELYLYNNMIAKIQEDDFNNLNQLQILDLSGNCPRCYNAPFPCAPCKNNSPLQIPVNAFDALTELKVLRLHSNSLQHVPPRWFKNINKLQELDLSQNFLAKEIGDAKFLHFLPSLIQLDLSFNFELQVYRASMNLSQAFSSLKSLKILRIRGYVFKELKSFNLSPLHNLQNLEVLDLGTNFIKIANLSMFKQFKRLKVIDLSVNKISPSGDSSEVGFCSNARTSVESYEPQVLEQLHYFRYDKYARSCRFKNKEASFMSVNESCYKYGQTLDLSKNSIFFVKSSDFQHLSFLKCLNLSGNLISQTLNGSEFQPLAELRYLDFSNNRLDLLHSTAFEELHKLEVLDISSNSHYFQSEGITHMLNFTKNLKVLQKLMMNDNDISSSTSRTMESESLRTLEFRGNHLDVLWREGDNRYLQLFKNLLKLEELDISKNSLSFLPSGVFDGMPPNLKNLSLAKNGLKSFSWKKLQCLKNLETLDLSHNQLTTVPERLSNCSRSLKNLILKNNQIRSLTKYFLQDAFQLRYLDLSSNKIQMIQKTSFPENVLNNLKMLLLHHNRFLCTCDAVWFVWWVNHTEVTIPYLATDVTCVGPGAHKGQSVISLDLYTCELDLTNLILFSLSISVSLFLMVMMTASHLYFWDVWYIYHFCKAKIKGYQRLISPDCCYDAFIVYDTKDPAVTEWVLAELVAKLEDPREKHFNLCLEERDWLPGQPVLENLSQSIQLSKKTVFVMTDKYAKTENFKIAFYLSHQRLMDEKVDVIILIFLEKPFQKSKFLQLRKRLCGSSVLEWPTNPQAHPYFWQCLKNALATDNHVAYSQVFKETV
The experiment in a line: Activation of human TLR7 expressed in HEK293 cells after 24 hrs by NFkappaB-mediated SEAP reporter gene assay. Type of series: cell-based. As to conditions: read-out: EC50. The method, boiled down: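 HEK293 cells stably transfected with hTLR7 or hTLR8 plus an NF-kB-driven SEAP reporter were kept in DMEM/10% FBS with selection antibiotics. Aqueous compound formulations were added for 24 h, and supernatant SEAP was read colorimetrically. Points were run in triplicate and averaged. Activity was scaled to the maximum of a reference agonist set at 100%. EC50 was taken from dose-response curves with 95% CI.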
On the technique in general: A reporter such as luciferase makes a cellular process visible.

With `CCCCOc1nc(N)c2[nH]c(=O)n(CC3CCNCC3)c2n1.Cl`, the result in the series filed under Homo sapiens [1], with PBMC [7] and in the series listed under Homo sapiens [12] was Active. Besides, the Activity entry was “Dose-dependent effect” in the series filed under Homo sapiens [2]; “Non-toxic” in the series with HEK293; “Dose-dependent effect” in the series listed under Homo sapiens [3]; “Dose-dependent effect” in the series listed under Homo sapiens [4]; “Dose-dependent effect” in the series filed under Homo sapiens [5]; “Dose-dependent effect” in the series filed under Homo sapiens [6]. Besides, the Activity in series [9] is 2.95%; in the series listed under Homo sapiens [11], “Dose-dependent effect”; in the series filed under Homo sapiens [13], “Dose-dependent effect”; in the series listed under Homo sapiens [15], “Dose-dependent effect”. For the same molecule, the outcome with PBMC [8] and with PBMC [10] was inactive. The inhibition result in the series on PBMC [14] is “Dose-dependent effect”. Moreover, the EC50 (as a rule, the concentration needed to bring the measured effect to its halfway point) at Toll-like receptor 7 turned out to be 3.95 µM.

Source of the values: ChEMBL document CHEMBL3396959, “Structural requirements for TLR7-selective signaling by 9-(4-piperidinylalkyl)-8-oxoadenine derivatives” (Bioorg Med Chem Lett, 2015).
